Measurements as given in ChEMBL document CHEMBL1157101, “A series of alpha-heterocyclic carboxaldehyde thiosemicarbazones inhibit topoisomerase IIalpha catalytic activity” (J Med Chem, 2010).
Active and inactive are the calls of the source. The rule behind the calls is not given here.

How the values were obtained:
[1] = Antiproliferative activity against human MCF7/ADR cells after 72 hrs by sulforhodamine B assay; format: functional, cell-based; conditions: NCI/ADR-RES
Outline: (§1)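 Cells seeded and exposed in triplicate to graded compound concentrations for 72 h. Suspension cells read by MTT conversion to coloured product; adherent cells read by sulforhodamine B. IC50 (50% growth inhibition versus untreated control) derived by the Logit method.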

[2] = Antiproliferative activity against human KB/VCR cells after 72 hrs by sulforhodamine B assay; format: functional, cell-based; outline: as §1
[3] = target: T1, DNA topoisomerase 2-alpha (Homo sapiens, UniProt P11388); assay: Inhibition of topoisomerase 2alpha assessed as antagonization of etoposide-mediated prestrand passage DNA cleavage in absence of ATP
[4] = test system: Mus musculus; assay: Toxicity in Kunming mouse bearing mouse S180 cells assessed as change in body weight at 12.5 mg/kg/day, ip for 7 days (reference value: 17.9 g); format: organism-based, CCRF S-180; parameters: route intraperitoneal; conditions: in vivo, 168 h
Outline: (§2)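 Female Kunming mice, 7 weeks old and 18-22 g, were inoculated sc in the right armpit with S-180 sarcoma. From the next day they received ip injections at the stated daily dose for 7 days, alongside a normal-saline control group. Body weight was recorded at the start and at the end of treatment.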

[5] = target: T1, DNA topoisomerase 2-alpha; assay: Inhibition of human topoisomerase 2alpha-mediated decatenation of kDNA at 25 uM
[6] = Antiproliferative activity against human K562/A02 cells after 72 hrs by sulforhodamine B assay; format: functional, cell-based; conditions: K562/A02, 72 h, in the assay text read “MTT assay” for “sulforhodamine B assay”; outline: as §1
[7] = test system: NCI-H23; assay: Antiproliferative activity against human NCI-H23 cells after 72 hrs by sulforhodamine B assay; format: functional, cell-based; conditions: NCI-H23, 72 h; outline: as §1
[8] = test system: MDA-MB-231; assay: Antiproliferative activity against human MDA-MB-231 cells after 72 hrs by sulforhodamine B assay; format: functional, cell-based; conditions: MDA-MB-231, 72 h; outline: as §1
[9] = test system: Mus musculus; assay: Toxicity in Kunming mouse bearing mouse S180 cells assessed as change in body weight at 50 mg/kg/day, ip for 7 days (reference value: 17.9 g); format: organism-based, CCRF S-180; parameters: route intraperitoneal; conditions: in vivo, 168 h; outline: as §2
[10] = target: T1, DNA topoisomerase 2-alpha; assay: Inhibition of topoisomerase-2 alpha in human HT-29 cells assessed as reversal of etoposide-mediated DNA double strand break after 1 hr measured as phosphorylated histone2A level by immunostaining; format: cell-based
[11] = target: T1, DNA topoisomerase 2-alpha; assay: Inhibition of topoisomerase-2 alpha in human HL60/MX2 cells assessed as antagonization of enzyme-DNA cleavage complex at 100 uM; format: cell-based
[12] = test system: HT-29; assay: Cytotoxicity against human HT-29 cells after 72 hrs in presence of FeSO4; format: functional, cell-based
[13] = test system: MKN-28; assay: Antiproliferative activity against human MKN28 cells after 72 hrs by sulforhodamine B assay; format: functional, cell-based; conditions: MKN-28, 72 h; outline: as §1
[14] = test system: CCRF S-180; assay: Antitumor activity against mouse S180 cells transplanted in Kunming mouse assessed as inhibition of tumor growth at 12.5 mg/kg/day, ip for 7 days; format: functional; conditions: CCRF S-180, ip, 168 h, route intraperitoneal
Outline: (§3)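 Female Kunming mice, 7 weeks old, 18-22 g, inoculated sc in the right armpit with S-180 sarcoma. Dosing began the next day, ip daily for 7 days; normal saline given iv as control. Tumours excised and weighed after treatment. Inhibitory rate (%) = (mean control tumour weight − mean treated tumour weight)/mean control tumour weight × 100.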

[15] = test system: HT-29; assay: Antiproliferative activity against human HT-29 cells after 72 hrs by sulforhodamine B assay; format: functional, cell-based; conditions: HT-29, 72 h; outline: as §1
[16] = target: T1, DNA topoisomerase 2-alpha; assay: Inhibition of human topoisomerase 2alpha binding to pBR322 DNA binding by electrophoretic mobility shift assay
Outline: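 Electrophoretic mobility shift assay. 0.2 μg supercoiled pBR322 with 200 nM human Topo IIα, ± compound, 10 min at 37 °C. Separated 90 min on 1% agarose containing 0.5 μg/mL ethidium bromide in TAE.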

[17] = test system: HT-29; assay: Inhibition of DNA synthesis in human HT-29 cells measured at 0.25 to 1 uM by BrdU incorporation assay; format: functional, cell-based
Outline: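 HT-29 cells; DNA synthesis measured by BrdU incorporation with flow detection.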

[18] = target: T1, DNA topoisomerase 2-alpha; assay: Inhibition of topoisomerase-2 alpha in human HT-29 cells assessed as reversal of etoposide-mediated DNA double strand break measured as phosphorylated histone2A level at 30 uM by immunostaining; format: cell-based
[19] = target: T1, DNA topoisomerase 2-alpha; assay: Inhibition of human topoisomerase 2alpha-mediated relaxation of pBR322 at 25 uM
[20] = test system: MDA-MB-435; assay: Antiproliferative activity against human MDA-MB-435 cells after 72 hrs by sulforhodamine B assay; format: functional, cell-based; conditions: MDA-MB-435, 72 h; outline: as §1
[21] = test system: HCT-116; assay: Antiproliferative activity against human HCT116 cells after 72 hrs by sulforhodamine B assay; format: functional, cell-based; conditions: HCT-116, 72 h; outline: as §1
[22] = test system: Bel-7402; assay: Antiproliferative activity against human Bel7402 cells after 72 hrs by sulforhodamine B assay; format: functional, cell-based; conditions: Bel-7402, 72 h; outline: as §1
[23] = test system: MCF7; assay: Antiproliferative activity against human MCF7 cells after 72 hrs by sulforhodamine B assay; format: functional, cell-based; conditions: MCF7, 72 h
[24] = target: T1, DNA topoisomerase 2-alpha; assay: Inhibition of human topoisomerase 2alpha ATPase domain assessed as ATP hydrolysis
Outline: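 NADH-coupled ATPase assay at 37 °C in 100 μL. Contains 2 μg Topo IIα ATPase domain (or 18 nM Topo IIα), 0.2 μg pBR322, 1 mM ATP, 2 mM PEP, 0.16 mM NADH, 5 U pyruvate kinase and 8 U lactate dehydrogenase.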

[25] = target: T1, DNA topoisomerase 2-alpha; assay: Inhibition of topoisomerase 2-mediated displacement of ethidium bromide from DNA assessed as decrease in fluorescence
[26] = test system: HT-29; assay: Cell cycle arrest in human HT-29 cells assessed as accumulation at G1 phase at 0.5 to 1 uM after 24 hrs by flow cytometry; format: functional, cell-based
Outline: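 HT-29 cells stained with propidium iodide; cell-cycle distribution determined by flow cytometry.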

[27] = test system: HL-60; assay: Antiproliferative activity against human HL60 cells after 72 hrs by sulforhodamine B assay; format: functional, cell-based; conditions: HL-60, 72 h, in the assay text read “MTT assay” for “sulforhodamine B assay”; outline: as §1
[28] = target: T1, DNA topoisomerase 2-alpha; assay: Inhibition of topoisomerase-2 alpha in human HT-29 cells assessed as reversal of etoposide-mediated DNA double strand break measured as phosphorylated histone2A level at 1 uM by immunostaining; format: cell-based
[29] = test system: CCRF S-180; assay: Antitumor activity against mouse S180 cells transplanted in Kunming mouse assessed as inhibition of tumor growth at 50 mg/kg/day, ip for 7 days; format: functional; conditions: CCRF S-180, ip, 168 h, route intraperitoneal; outline: as §3
[30] = test system: Mus musculus; assay: Toxicity in Kunming mouse bearing mouse S180 cells assessed as change in body weight at 25 mg/kg/day, ip for 7 days (reference value: 17.9 g); format: organism-based, CCRF S-180; parameters: route intraperitoneal; conditions: in vivo, 168 h; outline: as §2
[31] = test system: U-937; assay: Antiproliferative activity against human U937 cells after 72 hrs by sulforhodamine B assay; format: functional, cell-based; conditions: U-937, 72 h; outline: as §1
[32] = test system: A-375; assay: Antiproliferative activity against human A375 cells after 72 hrs by sulforhodamine B assay; format: functional, cell-based; conditions: A-375, 72 h; outline: as §1
[33] = test system: Nucleic Acid; assay: Inhibition of Fenton's reaction mediated DNA strand break in Escherichia coli pBR322 by gel electrophoresis; format: nucleic-acid assay
Outline: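 pBR322 (0.2 μg) incubated 30 min at room temperature in 13 mM Hepes pH 7.2 with 1 mM H2O2 and 10 μM FeSO4 plus compound. Run on 1% agarose containing 0.1 μg/mL ethidium bromide at 90 V for 60 min. Bands quantified; % supercoiled = 1.4SC/(L+OC+1.4SC)×100.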

T1 sequence (P11388 whole entry): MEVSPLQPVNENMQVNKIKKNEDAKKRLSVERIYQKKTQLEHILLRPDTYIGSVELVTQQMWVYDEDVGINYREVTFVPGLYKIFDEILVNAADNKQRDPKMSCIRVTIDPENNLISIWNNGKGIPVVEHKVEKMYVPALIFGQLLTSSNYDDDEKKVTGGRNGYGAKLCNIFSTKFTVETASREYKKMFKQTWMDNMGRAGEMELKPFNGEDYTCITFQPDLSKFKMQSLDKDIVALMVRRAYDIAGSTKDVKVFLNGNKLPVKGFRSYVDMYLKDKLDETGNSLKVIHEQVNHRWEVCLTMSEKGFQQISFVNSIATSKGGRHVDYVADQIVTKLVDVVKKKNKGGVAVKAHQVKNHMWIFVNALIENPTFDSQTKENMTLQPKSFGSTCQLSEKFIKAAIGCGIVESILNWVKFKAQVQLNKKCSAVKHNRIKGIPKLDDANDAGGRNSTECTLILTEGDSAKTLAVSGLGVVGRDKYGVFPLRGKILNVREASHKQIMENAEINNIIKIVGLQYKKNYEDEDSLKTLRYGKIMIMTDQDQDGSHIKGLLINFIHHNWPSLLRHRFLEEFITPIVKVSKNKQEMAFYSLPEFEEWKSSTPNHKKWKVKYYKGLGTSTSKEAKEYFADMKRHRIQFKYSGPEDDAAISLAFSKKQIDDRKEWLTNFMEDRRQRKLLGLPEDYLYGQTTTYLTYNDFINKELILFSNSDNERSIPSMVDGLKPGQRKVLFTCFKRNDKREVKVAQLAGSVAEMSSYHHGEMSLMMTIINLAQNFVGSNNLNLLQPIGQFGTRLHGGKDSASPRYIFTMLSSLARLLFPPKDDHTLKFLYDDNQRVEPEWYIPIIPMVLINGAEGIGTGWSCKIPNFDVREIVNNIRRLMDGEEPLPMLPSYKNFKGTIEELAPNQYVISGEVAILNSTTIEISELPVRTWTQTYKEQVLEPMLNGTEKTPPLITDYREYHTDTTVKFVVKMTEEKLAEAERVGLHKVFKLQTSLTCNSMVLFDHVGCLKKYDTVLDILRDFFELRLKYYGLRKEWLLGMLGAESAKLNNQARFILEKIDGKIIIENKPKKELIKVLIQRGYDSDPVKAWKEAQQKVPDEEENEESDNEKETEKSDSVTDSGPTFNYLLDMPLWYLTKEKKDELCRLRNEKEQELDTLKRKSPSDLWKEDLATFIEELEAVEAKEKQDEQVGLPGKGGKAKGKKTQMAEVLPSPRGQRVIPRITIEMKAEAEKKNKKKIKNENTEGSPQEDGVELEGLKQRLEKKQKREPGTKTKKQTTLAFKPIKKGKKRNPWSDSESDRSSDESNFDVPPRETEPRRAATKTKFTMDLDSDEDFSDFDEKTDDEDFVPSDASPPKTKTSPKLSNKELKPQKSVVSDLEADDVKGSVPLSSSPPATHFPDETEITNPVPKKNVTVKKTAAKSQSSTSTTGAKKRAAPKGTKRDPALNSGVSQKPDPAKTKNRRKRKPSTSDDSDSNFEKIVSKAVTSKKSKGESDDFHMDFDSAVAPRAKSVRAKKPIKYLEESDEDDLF

With `CN(C)C(=S)N/N=C/c1ccc2ccccc2n1` the IC50 [1] was 0.2 µM, the IC50 [2] was 0.3 µM and the inhibition [3] was “inactive”. The Activity [4] was 29 g, the inhibition [5] was “Active” and the IC50 [6] was 0.06 µM. The IC50 [7] was 0.08 µM, the IC50 [8] was 0.02 µM and the Activity [9] was 20 g. The inhibition [10] was “Dose-dependent effect”, the inhibition [11] was “inactive” and the inhibition [12] was “Active”. It also gave an IC50 [13] of 0.17 µM, an inhibition in vivo at 12.5 mg/kg/day [14] of 17.6% and an IC50 [15] of 0.02 µM. For the same molecule, the inhibition [16] was “inactive”, the inhibition [17] was “Dose-dependent effect” and the inhibition [18] was “Active”. The inhibition [19] was “inactive”, the IC50 [20] was 0.37 µM and the IC50 [21] was 0.22 µM. The IC50 [22] was 0.18 µM, the IC50 [23] was 0.34 µM and the inhibition [24] was “Dose-dependent effect”. The inhibition [25] was “inactive”, the Activity [26] was “Active” and the IC50 [27] was 0.05 µM. For the same molecule, the inhibition [28] was “Active”, the inhibition in vivo at 50 mg/kg/day [29] was 76.7% and the Activity [30] was 23.9 g. The IC50 [31] was 0.03 µM, the IC50 [32] was 0.02 µM and the inhibition [33] was “Dose-dependent effect”.
